Assay results of several laboratories.
Medium: plasma

CC(C)(O)c1cc(Nc2cc(Oc3cn(C4CC4)nc3C3CCOCC3)ccn2)ccn1 — half-life (human; oral; patients): 6.7 h
C[C@@H](c1ccc2nccn2c1)n1nnc2ncc(-c3cnn(C)c3)nc21 — half-life (human; oral; 200 mg): 4.2 h
Cc1cc(Nc2ncc(Cl)c(Nc3ccccc3S(=O)(=O)C(C)C)n2)c2c(c1C1CCN(C)CC1)C[C@@H](C)O2 — half-life (human; oral; 160 mg; single dose, fasted, healthy volunteers): 34.6 h
Cc1nc(-c2cn3c(n2)-c2ccc(-c4cnn(C(C)(C)C(N)=O)c4)cc2OCC3)n(C(C)C)n1 — half-life (human; oral; 2 mg; patients): 28.1 h
CC(C)n1cc(C#N)c2cc(-n3cc(C(=O)O)cn3)ccc21 — half-life (human; oral; 200 mg; single dose, fasted, healthy volunteers): 13.3 h
CC(C)[C@](O)(c1ccc2cc(OC(F)F)c(OC(F)F)cc2c1)c1c[nH]nn1 — half-life (female human; oral; 750 mg; single dose): 6.8 h
COc1cc(C(=O)NC2CCN(C)CC2)c(F)cc1Nc1ncc(C(F)(F)F)c(Oc2cccc3c2C(=O)N(C)C3)n1 — half-life (human; oral; 200 mg; multiple doses, once daily, patients): 20.4 h
COc1ccc(-n2nc(C(N)=O)c3c2C(=O)N(c2ccc(N4CCCCC4=O)cc2)CC3)cc1 — half-life (human; oral; 20 mg; single dose, healthy volunteers): ~13 h
CCOc1cc([C@@H](CS(C)(=O)=O)N2C(=O)c3cccc(NC(C)=O)c3C2=O)ccc1OC — half-life (male human; oral; 20 mg; single dose, healthy volunteers): 7.6 h
C#C[C@]1(COP(=O)(O)OP(=O)(O)OP(=O)(O)O)O[C@@H](n2cnc3c(N)nc(F)nc32)C[C@@H]1O — half-life (human; oral; 30 mg; single dose): 118 h
CCNCCCNC/C=C\CNCCCNCC — half-life (human; intravenous; 50 mg; patients, infusion): 0.18 h
C[C@@H](Nc1cc(F)cc(F)c1)c1cc(C(=O)N(C)C)cc2c(=O)cc(N3CCOCC3)oc12 — half-life (human; oral; 120 mg; single dose, patients): 3.33 h
CC(C)(O)c1ccccc1-c1ccc2[nH]c(/C=C/c3ccc(C(F)(F)F)cc3)nc2c1 — half-life (male human; oral; 50 mg; single dose, fasted, healthy volunteers): 68.6 h
CO[C@H]1/C=C\C=C(/C)C(=O)NC2=CC(=O)C(NCCN(C)C)=C(C[C@@H](C)C[C@H](OC)[C@H](O)[C@@H](C)/C=C(\C)[C@@H]1OC(N)=O)C2=O — half-life (human; intravenous; 27 mg/m²; patients, infusion): 22.5 h
CO[C@@H]1[C@H](OC(=O)N2CC(CCN3CCOCC3)C2)CC[C@]2(CO2)[C@H]1[C@@]1(C)O[C@@H]1CC=C(C)C — half-life (human; subcutaneous; 0.2 mg; single dose, healthy volunteers): 0.49 h
CS(=O)(=O)CCC#N — half-life (human; oral; 300 mg; multiple doses, once daily): 21.3 h
CC(C)(C)OC[C@@H]1C(=O)NCCN1C(=O)C[C@H](N)Cc1cc(F)c(F)cc1F — half-life (male human; oral; 5 mg; multiple doses, steady state, healthy volunteers): 24.7 h
C/C(=C\c1csc(C)n1)[C@@H]1C[C@@H]2O[C@]2(C)CCC[C@H](C)[C@H](O)[C@@H](C)C(=O)C(C)(C)[C@@H](O)CC(=O)N1 — half-life (human; intravenous; 20 mg/m²; patients): 62.2 h
CC(C)(Sc1ccncc1-c1ccc(C#N)c2ccccc12)C(=O)O — half-life (male human; oral; 20 mg; single dose, fed, healthy volunteers): 13.8 h
c1cnc2ccc(Nc3nc(NC4CC4)c4nc[nH]c4n3)cc2c1 — half-life (human; oral; 800 mg/m²; patients): 6 h
COc1ccc([C@@H]2CN(C(=O)[C@@H](O)CO)C[C@@]2(C)[C@@H](C)O)cc1OC1CN(c2ccc(C)cn2)C1 — half-life (human; oral; 10 mg; single dose, healthy volunteers): 12.6 h
O=C(Nc1c(Cl)cncc1Cl)c1ccc(OC(F)F)c(OCC2CC2)c1 — half-life (human; oral; 0.25 mg; single dose): 20.9 h
CO[C@H]1CC[C@H](N2C(=O)CNc3ncc(-c4ccc(C(C)(C)O)nc4)nc32)CC1 — half-life (human; oral; 15 mg; patients): 3.35 h
Cn1cc(-c2ccc(S(=O)(=O)[C@@H]3C[C@@H](C(=O)NC4(C#N)CC4)N(C(=O)C4(C(F)(F)F)CC4)C3)c(C(F)(F)F)c2)cn1 — half-life (human; oral; 30 mg; single dose, fasted, healthy volunteers): 10.2 h
CC(C)(C)N/[N+]([O-])=N/OC1CCN(c2ccc(C#N)cn2)CC1 — half-life (male human; oral; single dose, healthy volunteers): 46 to 78 h
OC[C@H]1O[C@@H](c2ccc(Cl)c(Cc3ccc(O[C@H]4CCOC4)cc3)c2)[C@H](O)[C@@H](O)[C@@H]1O — half-life (male human; oral; 25 mg; multiple doses, once daily, steady state): 8.44 h
COCCOc1cnc2ccn([C@H](C)c3nnc4c(F)cc(-c5cnn(C)c5)cn34)c(=O)c2c1 — half-life (human; oral; 300 mg; multiple doses, once daily, patients): 9.7 h
Nc1cc(C(F)(F)F)c(-c2cc(N3CCOCC3)nc(N3CCOCC3)n2)cn1 — half-life (human; oral; 100 mg/day; patients): 30.6 h
NS(=O)(=O)NCCNc1nonc1C(=NO)Nc1ccc(F)c(Br)c1 — half-life (human; oral; 300 mg; multiple doses, twice daily, steady state, patients): 3.9 h
